{"data": "Published values of several laboratories", "observed": "metabolic stability", "host": "human", "note": "Protocols differ between the studies behind these lines."}
{"Compound": "C[C@H]1C[C@@H](N2C(=N)N[C@](C)(c3cccc(NC(=O)c4cccc(C#N)c4)c3Cl)CC2=O)CCO1", "matrix": "hepatocytes", "tested at": "0.5 µM", "measurement": "hepatocyte CLint", "value": "5 µL/min/10⁶ cells"}
{"Compound": "CNS(=O)(=O)Cc1ccc2[nH]cc(CCN(C)C)c2c1", "matrix": "hepatocytes", "tested at": "5 µM", "measurement": "hepatocyte CLint", "value": "2.8 µL/min/10⁶ cells"}
{"Compound": "Fc1ccccc1Nc1nc(-c2ccccn2)nc2ccccc12", "matrix": "liver microsomes", "measurement": "microsomal CLint", "value": "88 µL/min/mg"}
{"Compound": "C[C@@H](N)c1cc(Cl)ccc1Cn1c(=S)[nH]c(=O)c2[nH]ccc21", "matrix": "hepatocytes", "measurement": "hepatocyte CLint", "value": "< 1 µL/min/10⁶ cells"}
{"Compound": "COc1cc(OC)cc(N(CCNC(C)C)c2ccc3ncc(-c4cnn(C)c4)nc3c2)c1", "matrix": "hepatocytes", "measurement": "hepatocyte CLint", "value": "2.53 µL/min/10⁶ cells"}
{"Compound": "COc1ccnc(-c2nc3ccc(OC)cn3c2Nc2ccc(F)cc2)c1", "matrix": "liver microsomes", "tested at": "3 µM", "pH": "pH 7.4", "measurement": "microsomal CLint", "value": "240 µL/min/mg"}
{"Compound": "C[C@H]1C[C@@H](N2C(=N)N[C@](C)(c3cccc(Nc4ccc(C5CC5)nc4)c3Cl)CC2=O)CCO1", "matrix": "hepatocytes", "tested at": "0.5 µM", "measurement": "hepatocyte CLint", "value": "16 µL/min/10⁶ cells"}
{"Compound": "N#Cc1ccccc1-c1nc(N2CCC(c3ccccn3)C2)c2ccccc2n1 (stereo not drawn)", "matrix": "liver microsomes", "measurement": "microsomal CLint", "value": "350 µL/min/mg"}
{"Compound": "COc1ccnc(-c2nc3ccccn3c2Nc2ccc(F)cc2)c1", "matrix": "liver microsomes", "tested at": "3 µM", "pH": "pH 7.4", "measurement": "microsomal CLint", "value": "120 µL/min/mg"}
{"Compound": "c1ccc(CCNc2nc(-c3ccccn3)nc3ccccc23)nc1", "matrix": "liver microsomes", "measurement": "microsomal CLint", "value": "42 µL/min/mg"}
{"Compound": "CCCN(CCC)CCc1cccc2c1CC(=O)N2", "matrix": "hepatocytes", "tested at": "1 µM", "measurement": "hepatocyte CLint", "value": "1.7 µL/min/10⁶ cells"}
{"Compound": "Fc1ccc(Nc2c(-c3cccnn3)nc3ccccn23)cc1", "matrix": "liver microsomes", "tested at": "3 µM", "pH": "pH 7.4", "measurement": "microsomal CLint", "value": "64 µL/min/mg"}
{"Compound": "c1ccc(-c2nc(Nc3ccn4nccc4c3)c3ccccc3n2)nc1", "matrix": "liver microsomes", "measurement": "microsomal CLint", "value": "120 µL/min/mg"}
{"Compound": "O=c1[nH]c(=S)n(Cc2ccc(Cl)cc2CNCC(F)(F)F)c2cc[nH]c12", "matrix": "hepatocytes", "measurement": "hepatocyte CLint", "value": "4.3 µL/min/10⁶ cells"}
{"Compound": "CC(C)(C)[Si](C)(C)OCCN(c1ccc(F)cc1)c1c(-c2ccccn2)nc2ccccn12", "matrix": "liver microsomes", "tested at": "3 µM", "pH": "pH 7.4", "measurement": "microsomal CLint", "value": "> 300 µL/min/mg"}
{"Compound": "C=CC(=O)Nc1cc(Nc2nccc(Nc3cc(Cl)c(F)cc3C(C)(C)O)n2)c(OC)cc1N1CC[C@@H](N(C)C)C1", "matrix": "hepatocytes", "measurement": "hepatocyte CLint", "value": "3.3 µL/min/10⁶ cells"}
{"Compound": "CN(c1ccc(F)cc1)c1c(-c2cc(Cl)ccn2)nc2ccccn12", "matrix": "liver microsomes", "tested at": "3 µM", "pH": "pH 7.4", "measurement": "microsomal CLint", "value": "190 µL/min/mg"}
{"Compound": "c1ccc(C2CCN(c3nc(-c4cnn5c4CCCC5)nc4ccccc34)C2)nc1 (stereo not drawn)", "matrix": "liver microsomes", "measurement": "microsomal CLint", "value": "176 µL/min/mg"}
{"Compound": "COc1ccc(-c2nc3ccc(OC)cn3c2Nc2ccc(F)cc2)nc1", "matrix": "liver microsomes", "tested at": "3 µM", "pH": "pH 7.4", "measurement": "microsomal CLint", "value": "44 µL/min/mg"}
{"Compound": "Fc1ccc(Nc2nc(-c3ccccn3)nc3ccccc23)cc1", "matrix": "liver microsomes", "measurement": "microsomal CLint", "value": "67 µL/min/mg"}
{"Compound": "NCc1ccccc1", "matrix": "hepatocytes", "tested at": "5 µM", "measurement": "hepatocyte CLint", "value": "16.7 µL/min/10⁶ cells"}
